Measured values: ChEMBL document CHEMBL1806391, “Synthesis and biological evaluation of novel 5-alkyl-2-arylthio-6-((3,4-dihydroquinolin-1(2H)-yl)methyl)pyrimidin-4(3H)-ones as potent non-nucleoside HIV-1 reverse transcriptase inhibitors” (Bioorg Med Chem, 2011)
The source made the active and inactive calls. No cut-off for these calls is given here.

Experiments:
[1] = system: Human immunodeficiency virus 2; experiment: Antiviral activity against Human immunodeficiency virus 2 ROD infected in human MT4 cells assessed as inhibition of viral replication; format: functional, organism-based; conditions: ISOLATE ROD
Outline: (§1)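 MT-4 cells, spun 5 min at 1000 rpm, were resuspended at 6 × 10⁵ cells/mL and infected with HIV-1 IIIB or HIV-2 ROD. Compounds were added at the start in serial fivefold dilutions, in triplicate wells. Viability was read by MTT reduction at 540 and 690 nm five days post-infection. EC₅₀ is the concentration giving 50% protection from viral cytopathic effect, using the median OD of three wells.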

[2] = Selectivity index, ratio of CC50 for human MT4 cells to EC50 for wild type Human immunodeficieny virus 1 3B infected in human MT4 cells; format: toxicity, cell-based; conditions: read-out: Ratio CC50/EC50
Outline: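 SI is CC₅₀ in mock-infected MT-4 cells divided by EC₅₀ against HIV-1 IIIB, both from 5-day MTT assays in triplicate wells.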

[3] = Cytotoxic activity against human MT4 cells assessed as viability of mock-infected cells after 5 days by MTT assay; format: cell-based
Outline: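 Mock-infected, exponentially growing MT-4 cells (6 × 10⁵ cells/mL) were exposed to serial fivefold compound dilutions in triplicate wells. After 5 days, viability was read by MTT formazan absorbance at 540 and 690 nm. CC₅₀ is the concentration that lowered OD540 of the mock-infected control by 50%, using the median OD of three wells.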

[4] = target: Human immunodeficiency virus type 1 reverse transcriptase (Human immunodeficiency virus 1, UniProt Q72547); experiment: Inhibition of HIV1 wild type RT using poly(rA)/oligo(dT)15 homopolymer template after 1 hrs by ELISA
Outline: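 Wild-type HIV-1 RT was run on a poly(rA)/oligo(dT)₁₅ template, with oligo(dT) immobilized on plates and biotin-dUTP incorporated, 1 h at 37 °C. After Tris-HCl pH 7.5 washes, incorporated biotin was detected colorimetrically by streptavidin–alkaline phosphatase with PNPP (1 mg/mL, pH 9.5), 30 min at 37 °C, stopped with 0.5 M NaOH.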

[5] = system: Human immunodeficiency virus 2; experiment: Antiviral activity against wild type Human immunodeficiency virus 2 ROD infected in human MT4 cells assessed as protection against virus-induced cytotoxicity after 5 days by MTT assay; format: functional, organism-based; conditions: Human immunodeficiency virus 2, ISOLATE ROD, MT4, 120 h; outline: as §1
[6] = system: Human immunodeficiency virus 1; experiment: Antiviral activity against wild type Human immunodeficiency virus 1 3B infected in human MT4 cells assessed as protection against virus-induced cytotoxicity after 5 days by MTT assay; format: functional, organism-based; conditions: MT4, 120 h; outline: as §1

IC50 [4] [µM]	SMILES	inhibition [1]	selectivity ratio [2]	CC50 at 120 h [3] [µM]	EC50 [5] [µM]	EC50 [6] [µM]
30.7	CCc1c(CN2CCCc3ccccc32)nc(SCC(=O)c2ccccc2)[nH]c1=O	inactive	1220	298	> 298	0.24
	N#Cc1ccc(CSc2nc(CN3CCCc4ccccc43)cc(=O)[nH]2)cc1	inactive	≤ 2	86.8	> 86.8	≥ 43
	CCc1c(CN2CCCc3ccccc32)nc(SCC(=O)c2ccc(F)cc2)[nH]c1=O	inactive	273	156	> 156	0.57
